Assay results reported in ChEMBL document CHEMBL4425095, “Novel Cephalosporins Selectively Active on Nonreplicating Mycobacterium tuberculosis” (J Med Chem, 2016).
≈ marks a conversion by molar mass, not a printed value. Calls of active or inactive are those of the source. The calls are words filed in the database; no cut-off is given here.

How the values were obtained:
[1] = system: Mycolicibacterium smegmatis; experiment: Antibacterial activity against replicating Mycobacterium smegmatis measured at OD580 = 0.01; format: functional
How it was run: (§1)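 Replicating organisms in the paper's earlier-described bacteriologic medium; 200 μL of cells at OD580 0.01 exposed to DMSO vehicle or drug in 96-well plates; growth read by optical density.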

[2] = system: Mycobacterium tuberculosis; experiment: Bactericidal activity against wild-type non-replicating Mycobacterium tuberculosis H37Rv assessed as log reduction in CFU incubated for 7 days measured at OD580 = 0.1 in presence of 0.5 mM NaNO2 by charcoal agar resazurin assay; format: functional, organism-based
How it was run: (§2)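 Nonreplicating wild-type H37Rv at OD580 0.1 or 0.01 treated 7 days with or without 0.5 mM NaNO2. 10 μL spotted onto 7H11-OADC-charcoal agar and incubated 7–10 days at 37 °C. Developed with Alamar blue:Tween80 1:1 for 1 h; fluorescence read at ex 530/em 590. Complete loss of fluorescence taken as ≥2–3 log10 CFU reduction.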

Candida albicans = experiment: Antifungal activity against replicating Candida albicans measured at OD580 = 0.01; format: functional; how it was run: as §1
[3] = system: Mycobacterium tuberculosis; experiment: Bactericidal activity against wild-type non-replicating Mycobacterium tuberculosis H37Rv assessed as log reduction in CFU at 0.7 to 0.8 ug/ml incubated for 7 days measured at OD580 = 0.01 by charcoal agar resazurin assay; format: functional
How it was run: (§3)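 Nonreplicating wild-type H37Rv at OD580 0.01 exposed to compound for 7 days. Survivors serially diluted in PBS-tyloxapol and plated on 7H11-OADC agar; colonies counted at ~3 weeks. Limit of detection 1 colony from 10 μL undiluted sample; triplicates, one of two experiments.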

[4] = Stability of compound in pH 7 solution assessed as parent compound remaining incubated for 4 hrs at 37 degC; format: physicochemical
[5] = Solubility of compound in pH 7.4 solution measured after shaking for 4 hrs; format: physicochemical
How it was run: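 Solubility at pH 7.4 determined after shaking at room temperature for 4 h.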

[6] = system: Mycobacterium tuberculosis; experiment: Bactericidal activity against wild-type non-replicating Mycobacterium tuberculosis H37Rv assessed as log reduction in CFU incubated for 7 days measured at OD580 = 0.01 in presence of 0.5 mM NaNO2 by charcoal agar resazurin assay; format: functional, organism-based; how it was run: as §2
[7] = system: Mycobacterium tuberculosis; experiment: Bactericidal activity against wild-type non-replicating Mycobacterium tuberculosis H37Rv at 1 to 100 ug/ml incubated for 7 days measured at OD580 = 0.1 in presence of 0.06 to 1 mM NaNO2; format: functional, organism-based
How it was run: (§4)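 Wild-type H37Rv resuspended at OD580 0.1 in nonreplicating medium with NaNO2 at 0–1 mM, one plate per nitrite level. Exposed to compound for 7 days, then standard outgrowth assay to estimate survivors.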

[8] = Stability of compound in pH 12 solution assessed as parent compound remaining incubated for 4 hrs at 37 degC; format: physicochemical; settings: read-out: Stability
How it was run: (§5)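 Percent parent compound remaining after 4 h incubation at 37 °C at the stated pH.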

BMDM [9] = experiment: Cytotoxicity against C57BL6 mouse primary BMDM infected with wild-type non-replicating Mycobacterium tuberculosis H37Rv assessed as cell morphological changes at 100 ug/ml after 4 days; format: cell-based; settings: 96 h
How it was run: (§6)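 Bone marrow macrophages (~1×10^5) from 8-week female C57Bl6 mice grown in DMEM/10% FBS/10% L-cell medium, with or without 50 ng/mL mouse IFNγ. Infected with H37Rv at MOI 1–5 for 4 h, washed, then given 100 μg/mL compound in 1% DMSO for 3 or 4 days. Lysed in 0.5% Triton X-100, CFU counted on 7H11-OADC agar; morphology observed.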

[10] = system: Mycobacterium tuberculosis; experiment: Bactericidal activity against wild-type non-replicating Mycobacterium tuberculosis H37Rv incubated for 7 days measured at OD580 = 0.01 in absence of NaNO2 by charcoal agar resazurin assay; format: functional, organism-based; how it was run: as §2
[11] = system: Mycobacterium tuberculosis; experiment: Bactericidal activity against wild-type non-replicating Mycobacterium tuberculosis H37Rv assessed as log reduction in CFU at 3 to 10 ug/ml incubated for 7 days measured at OD580 = 0.01 by charcoal agar resazurin assay; format: functional; how it was run: as §3
[12] = Stability in pH 7.4 phosphate buffer solution assessed as parent compound remaining at 5 to 50 ug/ml at 37 degC measured every 12 hrs up to 144 hrs by LC-MS analysis; format: physicochemical
How it was run: (§7)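 Compound at 50 μg/mL in cell-free PBS pH 7.4, or nonreplicating medium pH 5.0 (BSA, tyloxapol, lysine, pantothenate omitted) with or without 0.5 mM NaNO2. Poorly soluble compounds at 5 μg/mL in 50:50 acetonitrile mixtures, pH readjusted to 5.0.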

[13] = system: Mycobacterium tuberculosis; experiment: Bactericidal activity against wild-type replicating Mycobacterium tuberculosis H37Rv assessed as reduction in CFU in presence of beta-lactamase inhibitor clavulanate; format: functional, organism-based
[14] = Stability in CD-1 mouse plasma assessed as drug transformation at 1 ug/ml measured at <5 mins by LC-MS analysis; format: ADME, cell-free
Pseudomonas aeruginosa = experiment: Antibacterial activity against replicating Pseudomonas aeruginosa measured at OD580 = 0.01; format: functional; how it was run: as §1
[15] = system: Mycobacterium tuberculosis; experiment: Bactericidal activity against wild-type non-replicating Mycobacterium tuberculosis H37Rv assessed as drug tolerance development at 3 to 10 ug/ml incubated for 7 days measured at OD580 = 0.01 by charcoal agar resazurin assay; format: functional, organism-based
[16] = system: Mycobacterium tuberculosis; experiment: Bactericidal activity against wild-type non-replicating Mycobacterium tuberculosis H37Rv infected in recombinant mouse IFN-gamma stimulated C57BL6 mouse primary BMDM assessed as log reduction in CFU at 100 ug/ml incubated for 4 days by charcoal agar resazurin assay; format: functional; how it was run: as §6
Staphylococcus aureus = experiment: Antibacterial activity against replicating Staphylococcus aureus measured at OD580 = 0.01; format: functional; how it was run: as §1
[17] = Cytotoxicity against human HepG2 cells assessed as reduction in cell viability after 2 days by Celltiter-Glo reagent based assay; settings: read-out: LD50
How it was run: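 HepG2 cells in DMEM with 10% FBS, pyruvate, glutamine and nonessential amino acids. Seeded at 3000 cells/well and exposed 2 days to compound or vehicle (≤1% DMSO final). Reported as LD50.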

[18] = system: Mycobacterium tuberculosis; experiment: Bactericidal activity against wild-type non-replicating Mycobacterium tuberculosis H37Rv assessed as reduction in CFU at 0.1 to 100 ug/ml incubated for 7 days measured at OD580 = 0.01 in presence of beta-lactamase inhibitor clavulanate by charcoal agar resazurin assay; format: functional, organism-based
[19] = Half life in mouse liver microsomes; format: ADME, Microsome
How it was run: (§8)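 Mouse and human liver microsomal stability run by a contract lab in triplicate.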

[20] = Stability in pH 5 non-replicating medium assessed as parent compound remaining at 5 to 50 ug/ml at 37 degC measured every 12 hrs up to 144 hrs by LC-MS analysis; format: physicochemical; settings: buffer; how it was run: as §7
[21] = Stability of compound in pH 2 solution assessed as parent compound remaining incubated for 4 hrs at 37 degC; format: physicochemical; settings: read-out: Stability; how it was run: as §5
[22] = Half life in human plasma at 1 ug/ml by LC-MS analysis; format: ADME, cell-free
[23] = Half life in human liver microsomes; format: ADME, Microsome; how it was run: as §8
[24] = Stability in pH 5 non-replicating medium containing 0.5 mM NaNO2 assessed as parent compound remaining at 5 to 50 ug/ml at 37 degC measured every 12 hrs up to 144 hrs by LC-MS analysis; format: physicochemical; settings: buffer; how it was run: as §7
[25] = Permeability of compound by PAMPA; format: ADME; settings: read-out: permeability
How it was run: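 PAMPA membrane permeability by a contract lab; reported as mean Pe (10^-6 cm/s) and log Pe.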

[26] = Intrinsic clearance in human liver microsomes assessed per mg protein measured up to 60 mins; format: ADME, Microsome; settings: 1 h; how it was run: as §8
[27] = Stability in mouse liver microsomes assessed as compound metabolism up to 60 mins; format: ADME, Microsome; settings: 1 h; how it was run: as §8
Escherichia coli = experiment: Antibacterial activity against replicating Escherichia coli measured at OD580 = 0.01; format: functional; how it was run: as §1
[28] = system: Mycobacterium tuberculosis; experiment: Bactericidal activity against wild-type non-replicating Mycobacterium tuberculosis H37Rv multi-stress model incubated for 7 days measured at OD580 = 0.01 by charcoal agar resazurin assay; format: functional, organism-based; how it was run: as §2
[29] = system: Mycobacterium tuberculosis; experiment: Bactericidal activity against wild-type non-replicating Mycobacterium tuberculosis H37Rv at 1 to 100 ug/ml incubated for 7 days measured at OD580 = 0.1 in presence of 1 mM NaNO2; format: functional, organism-based; how it was run: as §4
[30] = system: Mycobacterium tuberculosis; experiment: Bactericidal activity against wild-type non-replicating Mycobacterium tuberculosis H37Rv at 1 to 100 ug/ml incubated for 7 days measured at OD580 = 0.1 in presence of up to 0.5 mM NaNO2; format: functional, organism-based; how it was run: as §4
[31] = system: Mycobacterium tuberculosis; experiment: Potentiation of meropenem-induced bactericidal activity against wild-type replicating Mycobacterium tuberculosis H37Rv assessed as decrease in MIC90 relative to control; format: functional
BMDM [32] = experiment: Cytotoxicity against C57BL6 mouse primary BMDM infected with wild-type non-replicating Mycobacterium tuberculosis H37Rv assessed as cell morphological changes at 100 ug/ml after 3 days; format: cell-based; settings: 72 h; how it was run: as §6
[33] = system: Mycobacterium tuberculosis; experiment: Bactericidal activity against wild-type non-replicating Mycobacterium tuberculosis H37Rv infected in recombinant mouse IFN-gamma stimulated C57BL6 mouse primary BMDM assessed as log reduction in CFU at 100 ug/ml incubated for 3 days by charcoal agar resazurin assay; format: functional; how it was run: as §6

Structure (SMILES) | MIC90 [1] | Activity [2] | MIC90 (Candida albicans) | Activity [3] | solubility at 4 h [5] | Activity [6] | remaining at 4 h [8] | Activity [10] | LCK [11] | Stability [14] | MIC90 (Pseudomonas aeruginosa) | Activity [15] | MIC90 (Staphylococcus aureus) | CC50 at 48 h [17] | t1/2 [19] | remaining at 4 h [21] | t1/2 [22] | t1/2 [23] | Stability [24] | Papp [25] | also measured
CCCOC(=O)C1=C(C)CS[C@@H]2[C@H](NC(=O)COc3ccccc3)C(=O)N12 | > 100 µg/mL | Dose-dependent effect | > 100 µg/mL | 2 deltalog10CFU/ml | 22.7 to 23 µM (≈ 8.86 to 8.98 µg/mL) | Dose-dependent effect | 0% | Active | >=3.4 | Unstable | > 100 µg/mL | Active | > 100 µg/mL | 75.7 to 100 µg/mL (≈ 194 to 256 µM) | < 5 min | 100 to 110% | 2 to 3 h | 1.44 h | 100% | 7.28 ×10⁻⁶ cm/s | Stability ([4]; buffer, pH 7, 4 h): 133%; Activity [7]: Active; Activity (BMDM [9]): Non-Toxic; Stability [12]: 80%; Activity [13]: inactive; Activity [16]: 1 - 2 deltalog10CFU/ml; Activity [18]: Active; Stability [20]: 100%; CLH [26]: 8.07 µL/min; Stability [27]: Unstable; MIC90 (Escherichia coli): > 100 µg/mL
CC1=C(C(=O)O)N2C(=O)[C@@H](NC(=O)[C@H](N)c3ccccc3)[C@H]2SC1 [CEPHALEXIN ANHYDROUS] |  |  |  |  |  |  |  |  |  |  |  |  |  |  |  |  |  |  |  |  | Activity [28]: inactive
CO[C@H]1/C=C/O[C@@]2(C)Oc3c(C)c(O)c4c(O)c(c(/C=N/N5CCN(C)CC5)c(O)c4c3C2=O)NC(=O)/C(C)=C\C=C\[C@H](C)[C@H](O)[C@@H](C)[C@@H](O)[C@@H](C)[C@H](OC(C)=O)[C@@H]1C |  |  |  |  |  |  |  |  |  |  |  |  |  |  |  |  |  |  |  |  | Activity [29]: Active; Activity [30]: inactive
O=C(O)[C@H]1/C(=C/CO)O[C@@H]2CC(=O)N21 [CLAVULANIC ACID] |  |  |  |  |  |  |  |  |  |  |  |  |  |  |  |  |  |  |  |  | fold change (FC) [31]: 4
CC1=C(c2nc(C)no2)N2C(=O)[C@@H](NC(=O)COc3ccccc3)[C@H]2SC1 | > 100 µg/mL | Dose-dependent effect | > 100 µg/mL | 2 deltalog10CFU/ml | 83.7 to 84 µM (≈ 32.3 to 32.5 µg/mL) | Dose-dependent effect | 0% | Active | >=3.4 | Unstable | > 100 µg/mL | Active | > 100 µg/mL | > 100 µg/mL | < 5 min | 100 to 102% | 2 to 3 h | 1.27 h | Stable | 13.4 ×10⁻⁶ cm/s | Activity (BMDM [32]): Non-Toxic; Activity [33]: 1 - 2 deltalog10CFU/ml; remaining at 4 h ([4]; pH 7 solution, pH 7, read-out: Stability): 101%; CLH [26]: 9.13 µL/min; Stability [27]: Unstable; MIC90 (Escherichia coli): > 100 µg/mL
